# Measurements gathered from unrelated publications.
# Each line is one published result; the experiments were not run side by side. pIC50: −log10 of the molar value.
# Target: Prostaglandin G/H synthase 2 (PTGS2, Homo sapiens, UniProt P35354)
# Observed: enzyme activity
# Mode: inhibitor
# Residues used in one study (P35354 18-604): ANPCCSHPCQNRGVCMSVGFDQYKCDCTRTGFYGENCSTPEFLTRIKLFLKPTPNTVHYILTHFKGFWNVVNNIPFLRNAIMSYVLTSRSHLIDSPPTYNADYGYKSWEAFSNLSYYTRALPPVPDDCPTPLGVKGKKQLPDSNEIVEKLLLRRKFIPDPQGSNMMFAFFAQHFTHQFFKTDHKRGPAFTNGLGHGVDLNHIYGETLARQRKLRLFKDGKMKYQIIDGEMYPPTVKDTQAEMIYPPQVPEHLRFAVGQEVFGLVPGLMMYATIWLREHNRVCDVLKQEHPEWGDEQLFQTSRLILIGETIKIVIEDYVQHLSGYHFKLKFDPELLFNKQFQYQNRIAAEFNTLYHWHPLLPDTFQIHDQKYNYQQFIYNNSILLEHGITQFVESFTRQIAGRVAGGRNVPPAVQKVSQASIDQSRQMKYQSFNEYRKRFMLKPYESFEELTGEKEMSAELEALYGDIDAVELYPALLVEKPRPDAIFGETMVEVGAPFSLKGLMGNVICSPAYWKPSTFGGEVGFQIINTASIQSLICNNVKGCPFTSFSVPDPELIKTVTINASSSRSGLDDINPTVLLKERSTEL
SMILES,technique,pIC50
COc1ccc(Nc2c(-c3ccc(S(C)(=O)=O)cc3)nc3c(C)cccn23)cc1,,7.10
Cc1ccc(-c2nn(-c3ccc(S(C)(=O)=O)cc3)cc2/C=N\N=c2/[nH]c(-c3ccc([N+](=O)[O-])cc3)cs2)cc1,,4.95
COc1ccc(Nc2c(-c3ccc(S(C)(=O)=O)cc3)nc3cc(C)ccn23)cc1,,7.00
O=Cc1cn(-c2nc(N3CCCC3)nc(N3CCOCC3)n2)c2ccccc12,,5.70
COc1ccc(Nc2c(-c3ccc(S(C)(=O)=O)cc3)nc3ccccn23)cc1,,6.41
CCn1c(-c2nc3cc(C(=O)N4CCC[C@@H](N)C4)cc(OC)c3n2C)cc2cccnc21,,< 4.00
Cc1ccn2c(Nc3ccc(F)cc3)c(-c3ccc(S(C)(=O)=O)cc3)nc2c1,,7.10
CC(=O)c1cccc(N=Nc2c(C(=O)O)cc(O)c(O)c2O)c1,,5.26
O=C(O)c1ccc(O)cc1,absorbance,4.71
Cc1cccc2nc(-c3ccc(S(C)(=O)=O)cc3)c(Nc3ccc(F)cc3)n12,,7.10
CS(=O)(=O)c1ccc(-c2ncc(Cl)cc2-c2nc3ccccc3s2)cc1,absorbance,6.64
COc1ccc(-c2nn(-c3ccc(S(C)(=O)=O)cc3)cc2C=N/N=c2\[nH]c(-c3ccc([N+](=O)[O-])cc3)cs2)cc1,,5.05
COC(=O)c1cc(O)c(O)c(O)c1,,4.75
Cc1ccc(Nc2c(-c3ccc(S(C)(=O)=O)cc3)nc3c(C)cccn23)cc1,,7.15
CC1=NN(c2cccc(Cl)c2)C(=O)/C1=C\c1cn(-c2nc(N3CCOCC3)nc(N3CCOCC3)n2)c2ccccc12,,7.70
CS(=O)(=O)c1ccc(-n2cc(/C=N/N=c3\[nH]c(-c4ccc([N+](=O)[O-])cc4)cs3)c(-c3ccc(Br)cc3)n2)cc1,,4.94
Cc1ccc(Nc2c(-c3ccc(S(C)(=O)=O)cc3)nc3cc(C)ccn23)cc1,,7.15
O=C1Nc2ccccc2/C1=C/c1cn(-c2nc(N3CCCC3)nc(N3CCOCC3)n2)c2ccccc12,,5.10
CS(=O)(=O)c1ccc(-n2cc(/C=N/N=c3\[nH]c(-c4ccc([N+](=O)[O-])cc4)cs3)c(-c3ccc([N+](=O)[O-])cc3)n2)cc1,,4.81
O=c1cc(-c2ccc(O)c(O)c2)oc2cc(O)cc(O)c12,,5.64
O=Cc1cn(-c2nc(N3CCCCC3)nc(N3CCOCC3)n2)c2ccccc12,,6.15
CS(=O)(=O)c1ccc(-c2nc3ccccn3c2Nc2ccc(F)cc2)cc1,,7.00
COC(=O)c1ccc(O)cc1,absorbance,4.01
O=C1/C(=C\c2cn(-c3nc(N4CCCCC4)nc(N4CCOCC4)n3)c3ccccc23)c2ccccc2N1c1c(Cl)cccc1Cl,,6.00
CC(C)Cc1ccc(-c2nn(-c3ccc(S(C)(=O)=O)cc3)cc2/C=N/N=c2\[nH]c(-c3ccc([N+](=O)[O-])cc3)cs2)cc1,,6.09
O=Cc1cn(-c2nc(N3CCOCC3)nc(N3CCOCC3)n2)c2ccccc12,,7.52
O=C(O)c1cc(O)c(O)c(O)c1,,5.09
O=C1/C(=C\c2cn(-c3nc(N4CCOCC4)nc(N4CCOCC4)n3)c3ccccc23)c2ccccc2N1c1c(Cl)cccc1Cl,,6.40
CC(=O)c1ccc(/N=N/c2cc(/C=C/C(=O)O)ccc2O)cc1,,< 4.00
Cc1ccc(-c2nc3ccccc3s2)c(-c2ccc(S(N)(=O)=O)cc2)c1,absorbance,6.60
O=c1oc2c(O)c(O)cc3c(=O)oc4c(O)c(O)cc1c4c23,,5.34
O=C1Nc2ccccc2/C1=C/c1cn(-c2nc(N3CCOCC3)nc(N3CCOCC3)n2)c2ccccc12,,6.00
NS(=O)(=O)c1ccc(-c2ncc(Cl)cc2-c2nc3ccccc3s2)cc1,absorbance,6.68
